Rows were chosen to be rich in hits. Some 4% of all compounds tested hit in one or more screens of this group.
MT stabilizer = microtubule stabilizers in HeLa cells, primary screen, imaging, high-content imaging | % tubulin-high responders, % at 10 µM | HeLa tubulin immunostaining HCS, 24 h; share of cells brighter than vehicle mean+2SD | 200,000 compounds, 0.83% hits;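 active = plate Z-score above 3 for both tubulin-high and condensed-nucleus cell shares, with cell loss under 80%, at 10 µM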;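 also: anti alpha tubulin signal scored within the nucleus-defined area of each cell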
Pf gametocyte = late stage P. falciparum gametocyte viability inhibitors, primary screen, ATP luminescence, HTS. P. falciparum stage V gametocytes, 24 h. inhibition, % at 10.9 µM. 150,000 compounds, 0.065% hits;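 active = inhibition above the mean plus 3 SD of compounds within the control limits, set per campaign, cut at about 38% in these data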;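 also: 0% = DMSO wells and 100% = medium only without gametocytes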
b-catenin transl = modulators of beta-catenin nuclear translocation, primary screen, imaging, HeLa cells, immunofluorescence, high-content; AID 1665, 2009; 190,000 compounds, 0.3% hits; nuclear translocation activity, % at 5 µM;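 active = nuclear translocation activity above 50% at 5 µM, with a well cell count of 50 or more; inconclusive = wells under 50 cells across six images, flagged as toxic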;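 also: per-cell ratio of nuclear to cytoplasmic median beta-catenin stain intensity; plate controls were DMSO negative control for no effect and GSK-3 inhibitor IX positive control for full effect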
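test system = HeLa cells, endogenous beta-catenin | dosing = single 5 µM dose plus 0.02–20 µM confirmation series | times = compound treatment 24 h, 37°C, 5% CO2 | technique = beta-catenin immunofluorescence imaging with DAPI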
KCC2 mod = KCC2 cotransporter modulators, thallium flux, primary screen, cell-based, HEK293 KCC2, FluoZin-2 fluorescence, MLSMR | Solute carrier family 12 member 5 (Homo sapiens), Q9H2X9 | B-score of Tl+ flux slope (higher = more flux/activation; lower = inhibition) at 10 µM | 190,000 compounds, 2.2% hits | KCC2 cells, thallium flux FluoZin-2 fluorescence;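 active = thallium flux slope and its plate-corrected score both differing from the plate sample mean at a set confidence after two filtering rounds, in either direction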;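 also: slope of fluorescence scaled to starting intensity during 10 to 20 s after thallium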
WT yeast gro inh = growth inhibition of WT strain, primary screen, mitochondrial fusion inhibitor project, WT and mutant strains, chemical genetic; mitochondrial fusion phenotypic screen; inhibition, % at 10 µM; 190,000 compounds, 2.1% hits; AID 1362, 2008; in the data active = inhibition above about 58%; tested in S. cerevisiae
KCC2 secondary = KCC2 modulators in sodium-free buffer, confirmation, cell-based, HEK293 KCC2, thallium flux, secondary assay; shares compounds with KCC2 mod; FluoZin2 fluorescence; hits give high values; normalised thallium flux (F/F0 slope) at 10 µM; 3,700 compounds, 15% hits; AID 1713, 2009;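 active = thallium flux slope above the same plate's solvent-only control mean plus 3 SD; inconclusive = the two replicate wells disagree; inactive = no significant difference from solvent-only control wells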
KCC2 bumet counter = thallium flux persisting under bumetanide in KCC2 cells, confirmation, counter-screen for KCC2 modulator project, cell-based, HEK293 KCC2, FluoZin2, secondary assay 3; shares compounds with KCC2 mod; HEK293-KCC2 + bumetanide/ouabain; hits give high values; normalized thallium flux at 10 µM; 3,700 compounds, 49% hits;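 active = thallium entry rate above the same plate's blocked-transporter control wells by more than 3 SD; inconclusive = the two repeat wells disagree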;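 also: raw slope of fluorescence over initial fluorescence between 10 and 20 s after thallium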
KCC2 secondary2 = KCC2 modulators without ouabain present, confirmation, cell-based, HEK293 KCC2, thallium flux, FluoZin2, secondary assay 2; shares compounds with KCC2 mod; thallium flux FluoZin2 fluorescence; actives lie on both sides; F/F0 rise rate, 10–20 s post-thallium; normalized thallium flux at 10 µM; 3,700 compounds, 23% hits; AID 1715, 2009;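 active = thallium flux slope more than 3 SD above or below the plate's solvent-only control mean, mostly below; inconclusive = the two repeat wells disagreed; inactive = no significant shift from solvent-only controls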;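 also: raw slope with 0.1% DMSO as baseline and bumetanide as block control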
HEK counter1 = thallium flux modulation in parental HEK cells, confirmation, counter-screen for KCC2 modulator project, cell-based, counterscreen 1; shares compounds with KCC2 mod; HEK293 parental cells, thallium flux FluoZin2, ouabain; baseline-ratio fluorescence slope, 10–20 s after thallium; thallium flux rate (normalised fluorescence) at 10 µM; 3,700 compounds, 46% hits;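 active = thallium flux rate significantly above the same plate's solvent-only control wells, beyond their mean plus 3 SD; inconclusive = the two replicate wells gave conflicting results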
KCC2 retest ouab = KCC2 inhibitors and activators, ouabain retest, confirmation, HEK-KCC2 cells; AID 1717, 2009; raw Tl+ flux slope (below DMSO = inhibition, above = activation) at 10 µM; HEK293-KCC2, thallium flux FluoZin2 fluorescence; bidirectional: low = inhibitor, high = activator; shares compounds with KCC2 mod; 3,700 compounds, 48% hits;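 active = thallium flux slope beyond 3 SD from same-plate DMSO control mean in most replicates, usually higher, sometimes lower; inconclusive = repeat tests gave conflicting results; inactive = no significant difference from controls in most replicates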;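 also: slope of initial-normalized fluorescence between seconds 10 and 20 after thallium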
HEK counter2 = native HEK Tl+ uptake effects, second counter-screen – HEK cells, counterscreen 2, counter-screen for KCC2 modulator project, confirmation | AID 1718, 2009 | shares compounds with KCC2 mod | 3,700 compounds, 33% hits | HEK293 parental, thallium flux FluoZin-2 fluorescence slope | thallium flux slope at 10 µM;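 active = thallium flux slope above the same plate's solvent-control mean plus 3 SD in both duplicate wells; inconclusive = duplicate wells that disagreed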;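 also: run without ouabain in cells lacking the KCC2 cotransporter; slope of fluorescence scaled to its starting value between 10 and 20 s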
Starred values were filed as active, the others as inactive; u = inconclusive; x = no result shown.

SMILES	MT stabilizer	Pf gametocyte	b-catenin transl	KCC2 mod	WT yeast gro inh	KCC2 secondary	KCC2 bumet counter	KCC2 secondary2	HEK counter1	KCC2 retest ouab	HEK counter2
Cc1cc(C(=O)N/N=C/C=C/c2ccccc2)n[nH]1	x	15	0	-0.98	x	x	x	x	x	x	x
CNC(=O)CCN(Cc1ccco1)S(=O)(=O)c1ccc(OC)c(OC)c1	x	24	0	0.31	x	x	x	x	x	x	x
CN(Cc1cn(C)c2ccccc12)C(=S)Nc1cc(F)cc(F)c1	3	-2	-3	-0.92	22	x	x	x	x	x	x
CC(=O)NC1c2ccccc2C(=O)N1Cc1ccccc1 (stereo not given)	x	-11	x	x	x	x	x	x	x	x	x
CCOC(=O)c1cccc2c(=O)c(C(=O)c3ccc(Cl)cc3)c(C(=O)OC)[nH]c12	3	-9	-2	0.58	9	x	x	x	x	x	x
CCn1c(C)nc2cc(N)ccc21	x	5	0	-0.79	x	x	x	x	x	x	x
C=CCNC(=O)NC(=O)CSc1nc2cc([N+](=O)[O-])ccc2n1-c1cccc(C(F)(F)F)c1	4	7	4	7.6*	1	0.0079	0.014*	0.032	0.011*	u	0.0095
O=S(=O)(Nc1ccc2c(c1)nc1n2CCN(Cc2ccccc2)C1)c1ccccc1	6	x	0	x	-4	x	x	x	x	x	x
Cc1nc(C(=O)NNC(=O)c2cccc(Cl)c2)c(C(F)(F)F)o1	x	-46	0	11*	x	0.013*	0.019*	0.033	u	0.023	0.011*
CN1CCC(N(C)C(=S)NC(=O)c2cc(-c3cccc(Br)c3)nc3ccccc23)CC1	6	-6	4	16*	38	0.0048	0.015*	0.035	0.012*	u	0.014*
COC(=O)c1ccc(Nc2c([N+](=O)[O-])c(=O)oc3ccccc23)cc1	x	-5	0	-4.5*	x	0.0085	u	0.029	u	0.027*	u
CC1CCN(C(=O)CSc2ccc(-c3ccc(F)cc3)nn2)CC1	2	33	-3	-5.3*	-9	0.0058	u	0.021*	0.0075	0.015*	0.0098
Cc1noc(/C=C/N(C)C)c1S(=O)(=O)N(C)CC(=O)NC1CCCCC1	2	12	-2	-7.1*	14	0.01	0.0072	0.03	u	u	0.01
Cc1cccc(Nc2cc(=O)n(C)c(=O)[nH]2)c1	x	-31	x	x	x	x	x	x	x	x	x
CC(C)CC(c1nnnn1C1CCCC1)N1CCC(C(N)=O)CC1 (stereo not given)	3	17	3	2.7*	5	0.006	0.0044	0.028	0.0079	0.019	0.0095

Screens deposited in PubChem BioAssay by several laboratories.
